Data reported in ChEMBL document CHEMBL3351236, “Prodrug oncrasin-266 improves the stability, pharmacokinetics, and safety of NSC-743380” (Bioorg Med Chem, 2014).
Activity calls are given as the source filed them. The calls are words filed in the database; no cut-off is given here.

Experiments:
[1] = system: Mus musculus; experiment: Toxicity in Balb/c mouse assessed as histopathological changes in liver at 150 mg/kg, ip dosed once using compound formulated in Solutol HS15 and ethyl alcohol measured after 48 hrs; conditions: in vivo
[2] = system: Lung; experiment: Drug level in lung of Balb/c mouse xenografted with human Calu3 cells assessed as aldehyde metabolite level at 60 mg/kg, iv using compound formulated in Solutol HS15 and ethyl alcohol measured after 24 hrs by HPLC/MS method; assay type: ADME, organism-based, Calu-3; set-up: dose 60 mg/kg, route intravenous; conditions: in vivo
Method in brief: (§1)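 Nude mice bearing subcutaneous Calu3 xenografts, 1 mouse per treatment group. Organs and tumor were taken 24 h later and kept at −80°C, then homogenized in methanol (50 mg/ml) on ice. Homogenate was extracted with acetonitrile containing 0.2% formic acid plus an internal standard, centrifuged, and the supernatant analyzed by HPLC/MS.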

[3] = Drug level in intestine of Balb/c mouse xenografted with human Calu3 cells at 60 mg/kg, iv using compound formulated in Solutol HS15 and ethyl alcohol measured after 24 hrs by HPLC/MS method; assay type: ADME, organism-based, Calu-3; set-up: dose 60 mg/kg, route intravenous; conditions: read-out: Drug uptake
Method in brief: as §1

[4] = system: Mus musculus; experiment: Toxicity in Balb/c mouse assessed as serum AST level at 25 mg/kg, ip dosed daily for 8 days using compound formulated in Solutol HS15 and ethyl alcohol; conditions: in vivo, 192 h
[5] = system: NCI-H460; experiment: Anticancer activity against human H460 cells at 0.03 to 30 uM by sulforhodamine B assay; assay type: functional, cell-based
Method in brief: (§2)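 Sulforhodamine B viability assay on lung cancer cells exposed to a range of compound concentrations for 3 days. Untreated reference: DMSO-treated cells set as 100. Values are mean ± SD of quadruplicate wells.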

[6] = system: Mus musculus; experiment: Toxicity in Balb/c mouse assessed as mortality level at 300 mg/kg, ip using compound formulated in Solutol HS15 and ethyl alcohol measured after 3 days; assay type: organism-based; set-up: dose 300 mg/kg, route intraperitoneal; conditions: in vivo, 72 h
Method in brief: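 Acute toxicity: 3 Balb/c mice (7–8 weeks) per group, given i.p. 300 mg/kg on day 1 and again on day 2. Deaths were recorded by day; survivors were followed for 2 weeks.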

[7] = system: Mus musculus; experiment: Toxicity in Balb/c mouse assessed as serum ALP level at 150 mg/kg, ip dosed daily for 3 days using compound formulated in Solutol HS15 and ethyl alcohol measured on day 6; assay type: organism-based; set-up: dose 150 mg/kg, route intraperitoneal; conditions: in vivo, 72 h
[8] = system: NCI-H157; experiment: Anticancer activity against human NCI-H157 cells at 0.03 to 30 uM by sulforhodamine B assay; assay type: functional, cell-based
Method in brief: as §2

[9] = system: Calu-3; experiment: Anticancer activity against human Calu3 cells at 0.03 to 30 uM by sulforhodamine B assay; assay type: functional, cell-based
Method in brief: as §2

[10] = system: Mus musculus; experiment: Toxicity in Balb/c mouse assessed as serum ALT level at 25 mg/kg, ip dosed daily for 8 days using compound formulated in Solutol HS15 and ethyl alcohol measured on day 6; assay type: organism-based; set-up: dose 25 mg/kg, route intraperitoneal; conditions: in vivo, 192 h
[11] = system: Mus musculus; experiment: Toxicity in Balb/c mouse assessed as serum AST level at 150 mg/kg, ip dosed daily for 3 days using compound formulated in Solutol HS15 and ethyl alcohol measured on day 6; assay type: organism-based; set-up: dose 150 mg/kg, route intraperitoneal; conditions: in vivo, 72 h
[12] = system: Tumour; experiment: Drug level in tumor of Balb/c mouse xenografted with human Calu3 cells assessed as aldehyde metabolite level at 60 mg/kg, iv using compound formulated in Solutol HS15 and ethyl alcohol measured after 24 hrs by HPLC/MS method; assay type: ADME, organism-based, Neoplasm, Calu-3; set-up: dose 60 mg/kg, route intravenous; conditions: in vivo
Method in brief: as §1

[13] = system: Mus musculus; experiment: Toxicity in Balb/c mouse assessed as serum ALP level at 25 mg/kg, ip dosed daily for 8 days using compound formulated in Solutol HS15 and ethyl alcohol measured on day 6; assay type: organism-based; set-up: dose 25 mg/kg, route intraperitoneal; conditions: in vivo, 192 h
[14] = Stability in injectable solution with Solutol HS15 and ethyl alcohol and 0.9% NaCl assessed as drug hydrolysis within 7 hrs at 37 degC by HPLC method; assay type: physicochemical; conditions: read-out: Drug degradation
[15] = system: NCI-H1299; experiment: Anticancer activity against human H1299 cells at 0.03 to 30 uM by sulforhodamine B assay; assay type: functional, cell-based
Method in brief: as §2

[16] = Drug level in lung of Balb/c mouse xenografted with human Calu3 cells at 60 mg/kg, iv using compound formulated in Solutol HS15 and ethyl alcohol measured after 24 hrs by HPLC/MS method; assay type: ADME, organism-based, Calu-3; set-up: dose 60 mg/kg, route intravenous; conditions: read-out: Drug uptake
Method in brief: as §1

[17] = Stability in injectable solution with Solutol HS15 and ethyl alcohol and 0.9% NaCl assessed as drug hydrolysis within 7 hrs at room temperature by HPLC method; assay type: physicochemical; conditions: 7 h
[18] = system: Intestine; experiment: Drug level in intestine of Balb/c mouse xenografted with human Calu3 cells assessed as aldehyde metabolite level at 60 mg/kg, iv using compound formulated in Solutol HS15 and ethyl alcohol measured after 24 hrs by HPLC/MS method; assay type: ADME, organism-based, Calu-3; set-up: dose 60 mg/kg, route intravenous; conditions: in vivo
Method in brief: as §1

[19] = Stability in powder form in non-evacuated chambers at 37 degC after 14 days by HPLC method; assay type: physicochemical; conditions: read-out: Stability
Method in brief: (§3)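 Powders were kept at 4°C, room temperature (21°C) or 37°C and sampled for up to 90 days. Each aliquot was dissolved in DMSO, diluted with 9 volumes acetonitrile, and analyzed by HPLC for purity.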

[20] = system: Mus musculus; experiment: Toxicity in Balb/c mouse assessed as serum ALT level at 150 mg/kg, ip dosed daily for 3 days using compound formulated in Solutol HS15 and ethyl alcohol measured on day 6; assay type: organism-based; set-up: dose 150 mg/kg, route intraperitoneal; conditions: in vivo, 72 h
[21] = system: Spleen; experiment: Drug level in spleen of Balb/c mouse xenografted with human Calu3 cells assessed as aldehyde metabolite level at 60 mg/kg, iv using compound formulated in Solutol HS15 and ethyl alcohol measured after 24 hrs by HPLC/MS method; assay type: ADME, organism-based, Calu-3; set-up: dose 60 mg/kg, route intravenous; conditions: in vivo
Method in brief: as §1

[22] = system: Kidney; experiment: Drug level in kidney of Balb/c mouse xenografted with human Calu3 cells assessed as aldehyde metabolite level at 60 mg/kg, iv using compound formulated in Solutol HS15 and ethyl alcohol measured after 24 hrs by HPLC/MS method; assay type: ADME, organism-based, Calu-3; set-up: dose 60 mg/kg, route intravenous; conditions: in vivo
Method in brief: as §1

[23] = Drug level in tumor of Balb/c mouse xenografted with human Calu3 cells at 60 mg/kg, iv using compound formulated in Solutol HS15 and ethyl alcohol measured after 24 hrs by HPLC/MS method; assay type: ADME, organism-based, Neoplasm, Calu-3; set-up: dose 60 mg/kg, route intravenous; conditions: read-out: Drug uptake
Method in brief: as §1

[24] = Stability in powder form at 4 degC to 37 degC after 1 to 14 days by HPLC method; assay type: physicochemical
Method in brief: as §3

[25] = Stability in powder form in non-evacuated chambers at 37 degC after 1 to 14 days by HPLC method; assay type: physicochemical
Method in brief: as §3

[26] = system: Mus musculus; experiment: Toxicity in Balb/c mouse assessed as mortality at 150 mg/kg, ip dosed daily for 3 days using compound formulated in Solutol HS15 and ethyl alcohol measured on day 5; assay type: organism-based; set-up: dose 150 mg/kg, route intraperitoneal; conditions: in vivo, 72 h
[27] = system: Liver; experiment: Drug level in liver of Balb/c mouse xenografted with human Calu3 cells assessed as aldehyde metabolite level at 60 mg/kg, iv using compound formulated in Solutol HS15 and ethyl alcohol measured after 24 hrs by HPLC/MS method; assay type: ADME, organism-based, Calu-3; set-up: dose 60 mg/kg, route intravenous; conditions: in vivo
Method in brief: as §1

[28] = Stability in stock solution with Solutol HS15 and ethyl alcohol solvent at room temperature by HPLC method; assay type: physicochemical
Method in brief: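 Stock solutions were made by dissolving compound in 75% (w/v) Solutol HS15 in ethanol (about 20% v/v ethanol). Final concentrations were 8 mg/ml for prodrug and 5 mg/ml for parent. Stocks were stored at 4°C or room temperature; aliquots were frozen at −20°C before HPLC.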

[29] = system: Mus musculus; experiment: Toxicity in Balb/c mouse assessed as changes in blood cell parameters at 150 mg/kg, ip dosed daily for 3 days using compound formulated in Solutol HS15 and ethyl alcohol measured after 48 hrs; assay type: organism-based; set-up: dose 150 mg/kg, route intraperitoneal; conditions: in vivo
[30] = Half life in Balb/c mouse at 25 mg/kg, iv using compound formulated in Solutol HS15 and ethyl alcohol by HPLC/MS method; assay type: ADME, organism-based; set-up: dose 25 mg/kg, route intravenous; conditions: in vivo
Method in brief: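 Balb/c mice received 25 mg/kg by tail vein in Solutol HS15/ethanol vehicle. Blood was drawn from the tail vein at 0, 1, 2, 3.5, 7 and 24 h, 3 mice per time point, into lithium-heparin tubes. Plasma (50 µl) was precipitated with 150 µl acetonitrile containing 0.2% formic acid and internal standard, iced 15 min, centrifuged, and the supernatant analyzed by HPLC/MS for parent and released drug.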

Structure (SMILES): OCc1cn(Cc2cccc(Cl)c2)c2ccccc12
- Activity [1]: Toxic
- Drug uptake [2]: 34.3 µg/g
- concentration at 24 h [3]: 14300 ng/g
- Activity [4]: 206.7 U/L
- Activity [5]: Active
- Activity [6]: Toxic
- Activity [7]: 3 U/L
- Activity [8]: Active
- Activity [9]: Active
- Activity [10]: 80.3 U/L
- Activity [11]: 4045 U/L
- Drug uptake [12]: 1.7 µg/g
- Activity [13]: 44 U/L
- degraded at 7 h [14]: > 20%
- Activity [15]: inactive
- concentration at 24 h [16]: 4200 ng/g
- Stability [17]: Stable
- Drug uptake [18]: 30.1 µg/g
- remaining at 336 h [19]: < 5%
- Activity [20]: 1936 U/L
- Drug uptake [21]: 19.9 µg/g
- Drug uptake [22]: 31 µg/g
- concentration at 24 h [23]: 4200 ng/g
- Stability [24]: Stable
- Stability [25]: Unstable
- Activity [26]: Toxic
- Drug uptake [27]: 25 µg/g
- Stability [28]: 1 weeks
- Activity [29]: Non-toxic
- half-life [30]: 30 min
